High-throughput results from PubChem.
V1aR counter – agonists of human V1a receptor, primary screen, counter-screen for OXTR agonist project, fluorescence, CHO-V1R cells; Fluo-8 calcium fluorescence, agonist mode; 0% DMSO, 100% 3 nM vasopressin; Vasopressin V1a receptor (Homo sapiens), P37288; activation, % at 3 µM; 320,000 tested, 0.25% active; AID 2797, 2010;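 active means activation above the mean activation of all tested compounds plus 3 SD, per screening run, cut at about 20% in these data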;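 further: signal is peak over basal fluorescence ratio across a 100 second FLIPR read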
TAAR1 ag – human TAAR1 agonists, primary screen, Fluo-8 calcium fluorescence, CHO RD-HGA16 cells; activation, % at 3 µM; AID 624467, 2012; 360,000 tested, 0.99% active; vehicle wells 0%, saturating PEA agonist 100%; Trace amine-associated receptor 1 (Homo sapiens), Q96RJ0;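 active means activation above the mean activation of all test compounds in the run plus 3 SD, cut at about 38% in these data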
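Test system: RD-HGA16 (CHO) cells co-expressing Gα16 and hTAAR1; dosing: one-point dosing at 3 µM (nominal); timing: 17-24 h seeding, 75 min 37 °C dye, 30 min RT; signal: kinetic Fluo-8 calcium fluorescence; read-out basis: % activation relative to PEA EC100 response; controls: DMSO and PEA EC100; replicates: n 1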
TAAR1 antagonist – human TAAR1 antagonists, primary screen, Fluo-8 calcium fluorescence, CHO RD-HGA16 cells | Trace amine-associated receptor 1 (Homo sapiens), Q96RJ0 | 360,000 tested, 1.5% active | inhibition, % at 3 µM | antagonist;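 active means inhibition above a per-plate cutoff, the mean inhibition of test compounds on that plate plus 3 SD, cut at about 49% in these data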;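 further: 0% = DMSO plus EC80 beta-PEA response and 100% = DMSO alone without agonist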
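Assay system: RD-HGA16 CHO cells with stable hTAAR1 and Gα16 / Reagent: EC80 β-phenethylamine stimulus / Doses: 3 µM, single point / Timing: dye loading 75 min at 37 °C, then 30 min room temperature / Measured by: Fluo-8 intracellular calcium dye fluorescence, real-time kinetic reads / Controls: vehicle wells and EC80 agonist wells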
OXTR agonist – human OXTR agonists, primary screen, fluorescence, CHO-OTR cells, Fluo-8 calcium | Oxytocin receptor (Homo sapiens), P30559 | Fluo-8 calcium fluorescence; normalized: DMSO 0%, oxytocin 100% | activation, % at 3 µM | 320,000 tested, 0.32% active;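 active means activation above the mean of all tested compounds plus 3 SD, cutoff set per screening run, cut at about 20% in these data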;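 further: peak over basal fluorescence ratio from a 100 s FLIPR kinetic read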
Target sequence (P30559 whole entry, looked up): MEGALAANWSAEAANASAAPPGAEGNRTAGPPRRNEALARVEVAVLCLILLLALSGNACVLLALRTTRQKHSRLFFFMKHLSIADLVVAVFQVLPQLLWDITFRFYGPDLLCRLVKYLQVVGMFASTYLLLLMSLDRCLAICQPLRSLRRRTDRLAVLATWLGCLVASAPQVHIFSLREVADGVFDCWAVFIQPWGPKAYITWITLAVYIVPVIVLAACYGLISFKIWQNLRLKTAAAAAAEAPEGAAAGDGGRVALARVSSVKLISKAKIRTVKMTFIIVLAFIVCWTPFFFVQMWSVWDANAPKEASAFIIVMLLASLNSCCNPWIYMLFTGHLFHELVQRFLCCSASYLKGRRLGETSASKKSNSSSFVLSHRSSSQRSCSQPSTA
OXTR potentiate – human OXTR potentiators, primary screen, fluorescence, CHO-OTR cells, Fluo-8 calcium; Oxytocin receptor (Homo sapiens), P30559; Fluo-8 calcium fluorescence, potentiator mode; 0% = oxytocin EC15, 100% = EC100; activation, % at 3 µM; 320,000 tested, 0.061% active;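 active means activation above that plate's cutoff, the mean activation of tested compounds plus 3 SD, cut at about 6.6% in these data, passing the limit was not always enough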;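 further: 100% uses oxytocin at 75 nM as the full agonist control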
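Material: CHO-OTR cells, human receptor; compound dosing: single dose, 3.0 µM nominal final compound concentration; schedule: 6 min compound pre-incubation at room temperature, 100 s kinetic read; measured by: kinetic Fluo-8 calcium fluorescence; read-out basis: % activation vs EC15 and EC100 oxytocin; controls: EC15 oxytocin alone as 0%, 75 nM oxytocin as 100%; replicates: singlicate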
nonsel antag count – nonselective antagonists in TAAR1 counter-screen cells, counter-screen for hTAAR1 antagonist project, cell-based, fluorescence, calcium; shares compounds with TAAR1 antagonist; counterscreen cell line, antagonist mode; inhibition, % at 3 µM; 2,400 tested, 77% active; AID 651780, 2012; in the data active means inhibition above about 22%;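 further: CHO-Ga16 host cells stimulated with ATP at an EC80 level; 0% = agonist EC80 plus vehicle and 100% = vehicle without agonist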
TAAR1 antag conf – human TAAR1 antagonists, retest of hits, confirmation, cell-based, fluorescence; shares compounds with TAAR1 antagonist; inhibition, % at 3 µM; 2,400 tested, 40% active; TAAR1-expressing cells, fluorescence antagonist read-out; AID 651785, 2012; in the data active means inhibition above about 49%;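 further: CHO-Ga16 host cells challenged with agonist PEA near its EC80; 0% = agonist at EC80 plus vehicle and 100% = vehicle with no agonist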
Ga16 ag counter – calcium activation in Ga16-expressing cells, counter-screen for TAAR1 antagonist project, cell-based, fluorescence; shares compounds with TAAR1 antagonist; agonist counterscreen; 2,400 tested, 18% active; activation, % at 3 µM; in the data active means activation above about 12%;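 further: 0% = vehicle wells and 100% = saturating stimulus response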
TAAR1 ag count – TAAR1 activation by candidate antagonists – cell-based, fluorescence, counter-screen for TAAR1 antagonist project. activation, % at 3 µM. AID 651955, 2012. shares compounds with TAAR1 antagonist. 2,400 tested, 2% active. hTAAR1 cell line, agonist mode; in the data active means activation above about 37%;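 further: CHO cells stably expressing TAAR1 with calcium dye readout; 0% = DMSO vehicle and 100% = full agonist response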
The depositor's hits bear a star; / = not tested or not shown. Shown are actives, neighbours in structure and some others; about 2.3% of the full set was active somewhere.

SMILES	V1aR counter	TAAR1 ag	TAAR1 antagonist	OXTR agonist	OXTR potentiate	nonsel antag count	TAAR1 antag conf	Ga16 ag counter	TAAR1 ag count
COC(=O)C[C@@H]1C=C[C@@H](NC(=O)C2CCC2)[C@@H](CO)O1	/	1.1	-15.0	/	/	/	/	/	/
O=C1c2ccccc2NC(c2ccc(O)cc2)N1c1ccccc1 (centres undefined)	2.9	-1.2	7.6	0.2	0.5	/	/	/	/
CN(C)C1=NC[C@H](Cc2ccccc2)N1CCC1CCCC1	-0.8	6.5	8.1	0.2	-3.9	/	/	/	/
COc1ccccc1-c1cc(NC(C)=O)c2ncc(-c3ccccc3)n2c1	/	4.4	55.9*	/	/	23.6*	40.5	21.4*	36.6
COc1ccccc1CCn1cnc(-c2ccccc2)c1CC(C)C	/	6.9	55.9*	/	/	41.5*	49.1*	12.4*	26.0
O=C(COc1ccccc1C(=O)c1cnn(-c2ccccc2)c1)Nc1ccccc1	1.3	1.9	53.2*	-0.9	-7.9	24.0*	40.8	6.1	6.3
N#Cc1cccc(NC(=O)c2cc(C3CCCCN3C(=O)CCCc3ccccc3)on2)c1 (centres undefined)	/	10.2	61.3*	/	/	34.3*	53.9*	11.1	14.2
CS(=O)c1nc(-c2ccc(Br)cc2)cc(-c2ccccc2)c1C#N (centres undefined)	1.1	-2.0	69.7*	-1.8	-7.9	27.1*	53.0*	4.4	1.7
COc1ccccc1N1CCN(C(=O)/C=C/c2ccccc2)CC1	-1.2	15.8	105.1*	-1.5	0.5	6.1	4.8	0.6	4.0
CCCN(CC(=O)Nc1ccccc1C)C(=O)C1CCN(c2ncnc3sc(C)c(C)c23)CC1	-1.5	9.9	60.4*	-1.9	-11.2	30.9*	51.2*	6.6	4.8
CCN(CC)CCN1C(=O)C(=O)/C(=C(/O)c2ccc(S(=O)(=O)N3CCOCC3)cc2)C1c1ccc(C(C)(C)C)cc1 (centres undefined)	0.0	/	/	0.4	-0.8	/	/	/	/
Cc1cccc(C)c1NC(=O)CNC(=O)c1cccnc1	-0.7	1.5	-18.9	0.0	-2.0	/	/	/	/
CCC(C)Sc1ccc(-c2nc3cnccn3c2NC2CCCCC2)cc1 (centres undefined)	0.0	8.5	20.0	-1.4	-8.0	/	/	/	/
O=C(Nc1ccc(-c2csnn2)cc1)C(Cl)(Cl)Cl	-0.4	0.7	-12.8	-1.3	-6.2	/	/	/	/
CCc1nc2c(OCc3ccc(Cl)cc3)cccn2c1N(C)C(=O)c1ccncc1	/	0.5	-19.1	/	/	/	/	/	/
CC(OC(=O)/C=C/c1ccco1)C(=O)NC1CCCCC1 (centres undefined)	/	-0.5	-2.2	/	/	/	/	/	/
N/C(CSc1ncccc1C(F)(F)F)=N\O	0.1	1.6	-11.3	-1.1	-8.8	/	/	/	/
CCOc1ccc(C(CC(=O)O)NC(=O)C(c2ccccc2)c2ccccc2)cc1OC (centres undefined)	0.7	-0.4	62.6*	0.8	-5.3	-1.9	-4.7	4.1	1.2
Cc1ccc(-c2csc(C(O)c3ccc(F)cc3)n2)cc1C (centres undefined)	/	0.4	16.3	/	/	/	/	/	/
